MrgX1 agonist = agonists of human MrgX1 receptor. MrgX1-HEK293 cells, Fluo-4 calcium fluorescence, agonist mode; hits give high values. 310,000 compounds, 0.44% hits. B-score at 10 µM. AID 588627;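 active = calcium response B-score plate-corrected fluorescence ratio at least 3 library SD, with starting fluorescence B-score inside 5 SD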
Target sequence (Q96LB2 whole entry, looked up): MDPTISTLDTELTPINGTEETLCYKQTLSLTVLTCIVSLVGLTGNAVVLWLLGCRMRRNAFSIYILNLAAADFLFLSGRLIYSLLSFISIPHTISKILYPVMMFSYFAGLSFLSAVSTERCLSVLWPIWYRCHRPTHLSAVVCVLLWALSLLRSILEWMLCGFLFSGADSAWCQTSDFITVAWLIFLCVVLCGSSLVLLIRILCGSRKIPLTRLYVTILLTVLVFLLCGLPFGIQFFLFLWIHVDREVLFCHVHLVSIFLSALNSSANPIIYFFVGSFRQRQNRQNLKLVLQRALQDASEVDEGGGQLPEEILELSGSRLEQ
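Material: MrgX1-expressing HEK293 cells / Dosing: compound as first of three additions / Incubation: overnight seeding, then 1 h dark dye loading / Signal: Fluo-4 NW calcium fluorescence / Evaluation: B-scored fluorescence response ratio / Benchmarks: positive and negative control wells on each plate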
MrgX1 antag = blocks BAM8-22 activation of human MrgX1 receptor; MRGX1-HEK293 calcium flux, Fluo-4, BAM8-22 antagonism; hits give low values; B-score at 10 µM; 310,000 compounds, 1.3% hits;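 active = calcium-response B-score plate-corrected more than 3 library SD below zero, starting fluorescence within 5 deviations, no agonist response on first addition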;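 also: peak minus trough fluorescence over baseline after final BAM8-22 challenge near maximal dose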
MrgX1 allo act = allosterically activates human MrgX1 receptor signaling. B-score at 10 µM. MrgX1-HEK293, Fluo-4 calcium flux, FDSS; hits give high values. AID 588675. 310,000 compounds, 0.63% hits. Q96LB2;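 active = plate-corrected calcium response at least 3 library SD above typical, normal starting fluorescence, not activating the receptor alone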;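 also: compound read alongside a low EC10 to EC30 dose of BAM8-22 agonist; peak minus trough fluorescence over baseline measured at the second addition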
RGS4 pot = potentiators or activators of RGS4. B-score at 10 µM. HEK293 M3R/inducible RGS4, carbachol calcium flux Fluo4; hits give low values. 310,000 compounds, 0.92% hits;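 active = B-score of the integrated calcium signal more than 4 SD below the library mean, with starting fluorescence not abnormally high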;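 also: negative B-score means reduced calcium response which marks RGS4 activation or potentiation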
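test system = HEK293 cells with stable M3R and inducible RGS4 | schedule = recording 10 s baseline at 1 Hz, 100 s post-agonist | technique = Fluo4-AM (2 µM) calcium-flux fluorescence, kinetic read | measure = Agonist-evoked peak-minus-minimum fluorescence over baseline, integrated ratio, B score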
RGS4 inh = human RGS4 inhibition; 310,000 compounds, 0.45% hits; P49798; B-score at 10 µM; HEK293 M3R/RGS4 inducible, Fluo-4 calcium flux; hits give high values; triggered by carbachol at its EC20;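 active = B-score, a plate-corrected calcium signal, over three deviations above library mean, with baseline fluorescence within five deviations of library mean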;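 also: RGS4 expression induced by doxycycline in cells with stable M3 receptor; B-score is computed from the integrated fluorescence ratio over baseline after carbachol; higher B-score means a larger calcium signal and so more RGS4 inhibition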
Target sequence (P49798 whole entry, looked up): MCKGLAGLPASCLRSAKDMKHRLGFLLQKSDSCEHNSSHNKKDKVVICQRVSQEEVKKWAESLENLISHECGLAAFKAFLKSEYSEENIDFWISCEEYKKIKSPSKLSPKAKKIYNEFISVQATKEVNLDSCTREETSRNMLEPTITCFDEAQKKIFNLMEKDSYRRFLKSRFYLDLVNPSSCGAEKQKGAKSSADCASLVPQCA
Hits are given with their value; - = inactive; . = not tested or not shown. Rows were chosen to be rich in hits. Some 3.5% of all compounds tested hit in one or more screens of this group.

SMILES | MrgX1 agonist | MrgX1 antag | MrgX1 allo act | RGS4 pot | RGS4 inh
O=[N+]([O-])c1ccc(N/N=C/c2c[nH]c3ccccc23)cc1 | - | -9.09 | - | - | -
COC(=O)c1sc2cc([N+](=O)[O-])cc(SCC(C)C)c2c1N | - | -9.2 | - | - | -
C=CCOc1ccc(/C=N/NC(=O)c2cc3c(OC)cc(OC)cc3[nH]2)cc1 | - | - | - | -8.1 | -
CCOC(=O)Cc1csc(NS(=O)(=O)c2ccc3ccccc3c2)n1 | - | - | - | - | -
CCOC(=O)C1(Cc2ccccc2C)CCCN(C(=O)c2ccccn2)C1 (centres undefined) | - | - | - | - | -
Cc1c(CCOC(=O)c2ccccc2)sc[n+]1Cc1ccccc1 | - | - | - | -10 | -
Cc1nn(C)c(C)c1/C=N/N=C1\CCC2C3CCc4cc(O)ccc4C3CCC12C (centres undefined) | - | -5.6 | - | - | -
COc1ccc(N2CC(C(=O)NCc3ccco3)CC2=O)cc1 (centres undefined) | - | - | - | - | -
Cn1c(=O)c(=O)n(C)c2cc(S(=O)(=O)N3CCC(Cc4ccccc4)CC3)ccc21 | - | - | - | - | -
Cc1nn2c(-c3cccc(NC(=O)CSc4nc5ccccc5o4)c3)nnc2c2ccccc12 | - | - | - | -7.92 | -
Cc1ccc(/C=N/NC(=O)Cc2cccn2C)s1 | - | - | 6.5 | - | -
CC(=O)c1c(N2CCOCC2)nc2ccc(Br)cc2c1-c1ccccc1 | - | - | - | - | -
ONC(=Nc1ccccc1)c1ccc(Cl)cc1 | - | - | - | - | -
CSCC[C@H](NC(=O)N1CCn2c1nc1ccccc12)C(=O)NCc1ccccc1 | - | - | - | - | -
COc1ccc(CCC(=O)Nc2ccc3c(c2)OCO3)cc1 | - | - | - | - | -
Cc1cc(C)c(S(=O)(=O)NCc2cccnc2)cc1C | - | - | - | - | -
CC(C)C[C@H]1CN=C(Nc2ccccc2)N1CC1CCC(C(C)(C)C)CC1 (some centres undefined) | - | - | 6.9 | . | .
O=C1NC(=O)C(c2cccs2)(c2cccs2)N1 | - | - | - | - | -
COc1ccc(/C=C2\C(=O)ON=C2c2cccc([N+](=O)[O-])c2)cc1 | - | - | - | - | 6.8
COc1ccc(/C(O)=C/C(=O)C(=O)NNC(=O)C(O)(c2ccccc2)c2ccccc2)cc1 | - | -4.76 | - | - | -
CCOC(=O)c1cnc2c(C)cccc2c1NCCc1ccc(OC)c(OC)c1 | - | - | - | -7.42 | -
Cc1c(C(=O)Nc2ccc(Cl)cc2)c2ccccn2c1C(=O)c1ccc(F)cc1 | - | - | - | -9.1 | -
CCc1ccc(NSc2ccccc2[N+](=O)[O-])cc1 | - | - | 6.6 | -8.2 | -
CCc1ccc(NC(=O)Cn2ncc3c4ccccc4n(C)c3c2=O)cc1 | - | - | - | - | -
CC(=O)Nc1ccc(/C=N/N2C(=O)NC(C)(c3ccc(OC(F)F)cc3)C2=O)cc1 (centres undefined) | 31 | - | - | -7 | -
SMILES | MrgX1 agonist | MrgX1 antag | MrgX1 allo act | RGS4 pot | RGS4 inh
CCOC(=O)COc1nc(-c2ccco2)cc(-c2ccco2)c1C#N | - | - | - | -7.2 | -
COc1ccc(N2C(=O)CSC2c2ccc3c(c2)OCO3)cc1 (centres undefined) | - | - | - | -7 | -
O=C(Nc1ccc(-c2nc3ccccc3s2)c(OC(=O)c2ccccc2)c1)c1ccccc1 | - | -4.8 | - | - | -
CN1CCN(c2ccccc2NS(=O)(=O)c2ccc3c(c2)CCN3C(=O)C2CCC2)CC1 | - | - | - | -9.81 | -
O=c1c2ccccc2sn1-c1ccc(S(=O)(=O)N2CCCC2)cc1 | - | - | - | - | -
Oc1ccc(Nc2nc(NCC3CCCO3)c3ccccc3n2)cc1 (centres undefined) | . | . | . | - | -
O=C(/C=C/c1ccc(O)cc1)c1ccccc1 | - | - | - | - | -
CCS(=O)(=O)C1=NSC2=NC(=O)/C(=C\c3ccc(OC(=O)c4ccco4)c(OC)c3)C(=N)N21 | - | - | 28 | - | -
CCOc1cc(/C=C(\C#N)C(=O)Nc2cccc(C(=O)O)c2)ccc1OCc1ccccc1Cl | - | - | - | -8.6 | -
CCOc1ccc(N(CC(=O)N2CCOCC2)S(=O)(=O)c2ccc(Cl)cc2)cc1 | - | - | - | - | -
Fc1ccc(N=c2ssnc2Cl)c(F)c1 | 35 | - | - | - | -
Cc1cccc(N2CCN(C(=O)c3ccc(N4CCCC4=O)cc3)CC2)c1C | - | - | - | - | -
CCN(CC)S(=O)(=O)c1ccc(N2CCN(S(=O)(=O)c3ccccc3C#N)CC2)nc1 | - | -5 | - | . | .
COc1ccc(S(=O)(=O)N(C)CC(=O)Nc2cccc(C(C)=O)c2)cc1Cl | - | - | - | - | -
Cc1cccc(C)c1OCC(=O)Nc1ccccc1N1CCCCC1 | - | - | 7.36 | - | -
CC(C)N(CC#CCC(O)(c1ccccc1)c1ccccc1)C(C)C | - | - | - | - | -
O=C(CN1CCCCCC1)Nc1ccccc1Oc1ccccc1 | - | - | - | -7.2 | -
Cc1cc(-n2cccn2)ccc1CN1CCN(CC(C)C)C(CCO)C1 (centres undefined) | - | - | - | -7.3 | -
Cc1cccc(/C(N)=N/OC(=O)COc2ccc(Cl)cc2)c1 | - | - | - | - | -
Cc1cc(OCc2cc(C(=O)N3CCC(Oc4cccnc4)CC3)no2)cc(C)c1Cl | - | - | - | -7 | -
CCOC(=O)C1CCCN(C(=O)c2ccc(C)c([N+](=O)[O-])c2)C1 (centres undefined) | - | - | - | -8.59 | -
O=C(Nc1ccc(S(=O)(=O)N2CCOCC2)cc1)c1ccc(Cl)cc1Cl | - | - | - | - | -
Cc1ccc(/C=C2/Sc3ccccc3N(CC(=O)NCC3CCCO3)C2=O)cc1 (centres undefined) | - | - | - | -7.4 | -
Cc1ccc(S(=O)(=O)Nc2ccsc2C#N)cc1 | - | - | - | - | -
Cc1ccc(-c2nc(CS(=O)CC(=O)NCCC(C)C)c(C)o2)cc1 (centres undefined) | - | - | - | - | -
CCn1cc(S(=O)(=O)N2CCCC2)cn1 | - | - | - | - | -
CS(=O)(=O)c1cccc(-c2nnc(NC(=O)C3=COCCO3)o2)c1 | - | -4.9 | - | - | -
CC(C)C(=O)O/N=C(\N)c1ccc(Oc2ccc(Cl)cc2)c([N+](=O)[O-])c1 | - | - | - | -8.6 | -
CCN(CC)C(=O)C(=O)c1cn(CCOc2ccccc2)c2ccccc12 | - | - | - | -7.1 | -
COc1ccc2c(c1)sc(N)[n+]2Cc1cc(C)cc2cccnc12 | - | - | - | - | -

Screening results as filed in PubChem.
